Experimental data: ChEMBL document CHEMBL1133218, “N-[(R,R)-(E)-1-(4-chloro-benzyl)-3-(2-oxo-azepan-3-ylcarbamoyl)-allyl]-N-methyl-3,5-bis-trifluoromethyl-benzamide: an orally active neurokinin NK1/NK2 antagonist” (Bioorg Med Chem Lett, 2000)
pIC50: −log10 of the molar value.

Experiments:
Substance-K receptor = biological target: T1, Substance-K receptor (Homo sapiens, UniProt P21452); experiment: In vitro inhibition of [125I]NKA binding to transfected Chinese hamster ovary cells (CHO cells) expressing recombinant human Tachykinin receptor 2; type: cell-based
T1 sequence (P21452 whole entry): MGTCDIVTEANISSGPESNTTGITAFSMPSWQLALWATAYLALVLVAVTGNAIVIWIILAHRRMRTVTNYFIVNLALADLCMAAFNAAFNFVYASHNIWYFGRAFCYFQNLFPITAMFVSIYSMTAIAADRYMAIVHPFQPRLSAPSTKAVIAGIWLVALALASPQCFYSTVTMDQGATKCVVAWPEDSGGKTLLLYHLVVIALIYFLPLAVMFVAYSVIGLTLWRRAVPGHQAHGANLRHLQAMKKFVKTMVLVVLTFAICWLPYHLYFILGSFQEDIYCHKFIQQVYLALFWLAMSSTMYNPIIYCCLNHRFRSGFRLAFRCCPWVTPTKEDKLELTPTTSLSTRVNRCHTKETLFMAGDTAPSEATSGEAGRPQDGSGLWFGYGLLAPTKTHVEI
Summary of the method: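 Binding of 0.05 nM [125I]-NKA (2200 Ci/mmol) to 3×10^5 hNK2-transfected CHO cells in 20 mM HEPES pH 7.4 with 2 mM MnSO4 and 6 mM MgCl2, across a range of drug concentrations. Incubated 20 min at room temperature. Nonspecific binding taken with 50 nM NKA. Rapid filtration, 4 washes in ice-cold Tricine, filter radioactivity by scintillation counting, triplicates.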

Cavia porcellus [1] = experiment: In vivo inhibition against beta-Ala8-NKA-induced bronchoconstriction in guinea pig at 2 h; type: functional
Cavia porcellus [2] = experiment: In vivo inhibition against beta-Ala8-NKA-induced bronchoconstriction in guinea pig at 4 h; type: functional
Cavia porcellus [3] = experiment: In vivo inhibition against Sar9SP-induced bronchoconstriction in guinea pigs at 2 h; type: functional
Cavia porcellus [4] = experiment: In vivo inhibition against Sar9SP-induced bronchoconstriction in guinea pigs at 4 h; type: functional
Cavia porcellus [5] = experiment: In vivo inhibition against Sar9SP-induced bronchoconstriction in guinea pigs at 1 mg/kg for 12 h; type: functional

SMILES | pIC50 (Substance-K receptor) | further results
CN(C(=O)c1cc(C(F)(F)F)cc(C(F)(F)F)c1)[C@@H](/C=C/C(=O)N[C@H]1CCCCNC1=O)Cc1ccc(Cl)cc1 (mixture of isomers) | 6.92 | –
CN(C(=O)c1cc(C(F)(F)F)cc(C(F)(F)F)c1)C(/C=C/C(=O)NC1CCCCNC1=O)Cc1ccc(Cl)cc1 (mixture of isomers) | 7.26 | –
CN(C(=O)c1cc(C(F)(F)F)cc(C(F)(F)F)c1)[C@@H](/C=C/C(=O)N[C@@H]1CCCCNC1=O)Cc1ccc(Cl)cc1 | 7.62 | ED50 (Cavia porcellus [1]): 0.9 mg/kg; ED50 (Cavia porcellus [2]): 0.73 mg/kg; ED50 (Cavia porcellus [3]): 0.036 mg/kg; ED50 (Cavia porcellus [4]): 0.03 mg/kg; inhibition in vivo at 1 mg/kg (Cavia porcellus [5]): 85%
CN(C(=O)c1cc(C(F)(F)F)cc(C(F)(F)F)c1)[C@H](/C=C/C(=O)N[C@@H]1CCCCNC1=O)Cc1ccc(Cl)cc1 | 6.91 | –
CN(C(=O)c1cc(C(F)(F)F)cc(C(F)(F)F)c1)[C@H](/C=C/C(=O)N[C@H]1CCCCNC1=O)Cc1ccc(Cl)cc1 | 6.52 | –
